Key:
[1] = Metabolic stability in plasma; type: ADME, cell-free
Hepatocyte = experiment: Cytotoxicity against human hepatocytes; type: cell-based
[2] = target: T1, Type-1 angiotensin II receptor (Homo sapiens, UniProt P30556); experiment: Inhibition of AT1 receptor
T1 sequence (P30556 whole entry): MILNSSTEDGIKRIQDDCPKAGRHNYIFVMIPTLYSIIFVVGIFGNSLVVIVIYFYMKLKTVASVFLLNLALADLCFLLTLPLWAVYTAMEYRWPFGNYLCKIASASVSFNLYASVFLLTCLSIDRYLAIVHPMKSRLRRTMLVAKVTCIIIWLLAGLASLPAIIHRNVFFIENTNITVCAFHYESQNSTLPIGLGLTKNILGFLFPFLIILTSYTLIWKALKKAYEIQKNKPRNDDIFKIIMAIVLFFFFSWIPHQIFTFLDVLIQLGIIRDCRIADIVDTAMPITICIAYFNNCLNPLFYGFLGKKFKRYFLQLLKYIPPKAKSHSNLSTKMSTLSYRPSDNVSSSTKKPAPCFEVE

[3] = target: Kappa-type opioid receptor (Homo sapiens) (UniProt P41145); experiment: Binding affinity to kappa-opioid receptor at 10 uM
[4] = Metabolic stability in mouse hepatic microsomes assessed as compound remaining at 60 mins; type: ADME; settings: liver microsomes, read-out: Stability
Summary of the method: (§1)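 Test compound incubated with liver microsomes, human or mouse according to the line (the text also calls these liver homogenates). Read-out was the percentage of parent compound remaining after 60 min.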

[5] = Binding affinity to benzodiazepinone receptor at 10 uM
[6] = target: T2, Apelin receptor (Homo sapiens) (UniProt P35414); experiment: Antagonist activity at APJ receptor assessed as inhibition of apelin13-induced cAMP accumulation; type: functional
T2 sequence (whole entry): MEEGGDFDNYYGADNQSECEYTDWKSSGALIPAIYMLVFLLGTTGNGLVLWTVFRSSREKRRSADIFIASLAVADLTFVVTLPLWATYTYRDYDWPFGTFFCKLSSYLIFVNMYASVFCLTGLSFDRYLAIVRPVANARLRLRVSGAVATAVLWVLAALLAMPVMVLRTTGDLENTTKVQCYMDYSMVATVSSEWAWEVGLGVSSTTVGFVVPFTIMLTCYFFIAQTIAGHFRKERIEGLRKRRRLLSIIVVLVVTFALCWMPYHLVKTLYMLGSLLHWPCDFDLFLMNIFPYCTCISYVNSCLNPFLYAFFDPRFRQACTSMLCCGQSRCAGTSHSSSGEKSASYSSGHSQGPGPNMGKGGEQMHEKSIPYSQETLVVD

[7] = Metabolic stability in human hepatic microsomes assessed as compound remaining at 60 mins; type: ADME; settings: liver microsomes, read-out: Stability; summary of the method: as §1
Plasma = experiment: Plasma protein binding in mouse; type: ADME, cell-free

Chain of Kappa-type opioid receptor (Homo sapiens) (P41145 whole entry): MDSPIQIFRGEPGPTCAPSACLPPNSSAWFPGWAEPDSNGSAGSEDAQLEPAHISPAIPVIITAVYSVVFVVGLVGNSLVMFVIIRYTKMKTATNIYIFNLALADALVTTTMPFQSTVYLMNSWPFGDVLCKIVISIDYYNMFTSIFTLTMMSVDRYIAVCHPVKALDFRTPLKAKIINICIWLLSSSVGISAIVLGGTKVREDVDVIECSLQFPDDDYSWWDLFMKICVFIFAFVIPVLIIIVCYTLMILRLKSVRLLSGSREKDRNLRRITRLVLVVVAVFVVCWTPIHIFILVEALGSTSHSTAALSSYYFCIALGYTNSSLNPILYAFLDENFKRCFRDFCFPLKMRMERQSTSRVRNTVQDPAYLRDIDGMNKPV

O=C(Oc1coc(CSc2ncccn2)cc1=O)c1ccc([N+](=O)[O-])cc1
Stability [1]: 42.2%
Activity (Hepatocyte): > 50 µM
IC50 [2]: > 79 µM
Activity [3]: < 50%
remaining at 1 h [4]: 4.9%
Activity [5]: < 70%
inhibition [6]: Dose-dependent effect
remaining at 1 h [7]: 4.2%
PPB (Plasma): 99.1%

Reference: ChEMBL document CHEMBL2157975 (Bioorg Med Chem Lett, 2012)
